# Assay results taken from ChEMBL document CHEMBL3425447, “Discovery of Orally Available Runt-Related Transcription Factor 3 (RUNX3) Modulators for Anticancer Chemotherapy by Epigenetic Activation and Protein Stabilization” (J Med Chem, 2015).
# How the values were obtained:
# NCI-H460 [1] = assay: Antitumor activity against human NCI-H460 cells xenografted in BALB/c nude mouse assessed as reduction in tumor weight at 20 mg/kg, po administered daily for 2 weeks measured every 2 or 3 days for 14 days; type: functional
# In short: (§1)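 Female SPF BALB/c nude mice, 6 weeks old, injected subcutaneously in the flank with NCI-H460 cells (3 × 10^7/animal). At tumor volume 50–80 mm3, randomized four per group. Dosed orally at 20 mg/kg in 10% DMAC/10% Tween 80 in saline, daily for two weeks, versus vehicle control. Tumor length and width measured by caliper three times weekly; body weight monitored.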
# C2C12 = assay: Induction of RUNX transcriptional activation in mouse C2C12-6xOSE2 cells at 1 uM after 24 hrs by luciferase reporter assay relative to FGF-2; type: functional
# In short: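 C2C12-6xOSE stable cells grown in DMEM with 10% FBS at 37°C, 5% CO2. Seeded at 1 × 10^4 cells/well; next day treated with compound or FGF-2 (1 µM each). After 24 h, luciferase measured with Bright-Glo. Activity expressed as percent of the FGF-2 positive-control response.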
# [2] = Cmax in Sprague-Dawley rat at 10 mg/kg, po by LC-MS/MS analysis; type: ADME, organism-based; parameters: dose 10 mg/kg, route oral; details: in vivo
# In short: (§2)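 Specific pathogen-free male SD rats (10 weeks, 298–315 g), n = 3 per route, single dose 2 mg/kg i.v. or 10 mg/kg p.o. Oral vehicle DMAC/Vitamin E TPGS 80/25% solutol HS 15 (10/10/80); dosing volumes 5 (i.v.) and 10 ml/kg (p.o.). Plasma precipitated with acetonitrile containing carbamazepine internal standard, LC-MS/MS. Noncompartmental analysis of mean profiles; linear-trapezoidal AUC (oral 0–5 h, i.v. to infinity).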
# [3] = Volume of distribution at steady state in Sprague-Dawley rat at 2 mg/kg, iv by LC-MS/MS analysis; type: ADME, organism-based; parameters: dose 2 mg/kg, route intravenous; details: in vivo, read-out: Vdss; in short: as §2
# NCI-H23 = assay: Growth inhibition of human NCI-H23 cells after 5 days by sulforhodamine B assay; type: functional; details: NCI-H23, 120 h
# [4] = Terminal half life in Sprague-Dawley rat at 10 mg/kg, po by LC-MS/MS analysis; type: ADME, organism-based; parameters: dose 10 mg/kg, route oral; details: in vivo, read-out: beta t1/2 (converted); in short: as §2
# [5] = AUC (0 to 5 hrs) in Sprague-Dawley rat at 10 mg/kg, po by LC-MS/MS analysis; type: ADME, organism-based; parameters: dose 10 mg/kg, route oral; details: plasma; in short: as §2
# Histone deacetylase = assay: Inhibition of HDAC in human HeLa cell nuclear extract using Fluor de Lys as substrate incubated with compound for 30 mins by microtiter-plate reading flourimeter analysis; type: protein assay
# [6] = Metabolic stability in human liver microsomes assessed as compound remaining at 1 uM after 60 mins byLC-ESI/MS/MS analysis in presence of NADPH; type: ADME; details: read-out: Stability
# In short: (§3)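 Rat or human liver microsomes (0.5 mg/ml) incubated with test compound (1 µM) at 37°C for 60 min, with or without NADPH or UDPGA cofactor, n = 2–3. Percent parent remaining quantified by LC-ESI/MS/MS.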
# Mus musculus = assay: Toxicity against BALB/c nude mouse xenografted with human NCI-H460 cells assessed as body weight loss at 20 mg/kg, po administered daily for 2 weeks; type: organism-based; parameters: dose 20 mg/kg, route oral; details: in vivo, 336 h; in short: as §1
# [7] = Terminal half life in Sprague-Dawley rat at 2 mg/kg, iv by LC-MS/MS analysis; type: ADME, organism-based; parameters: dose 2 mg/kg, route intravenous; details: in vivo, read-out: beta t1/2 (converted); in short: as §2
# MDA-MB-231 = assay: Growth inhibition of human MDA-MB-231 cells after 5 days by sulforhodamine B assay; type: functional; details: MDA-MB-231, 120 h
# NCI-H460 [8] = assay: Induction of RUNX3 mRNA expression in human NCI-H460 cells after 24 hrs by RT-PCR analysis; type: functional, cell-based
# In short: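 NCI-H460 cells in RPMI1640 with 10% FBS were plated and treated the following day. After 24 h, total RNA extracted and 1 µg reverse-transcribed. RUNX3 cDNA amplified with specific primers, run on a 1.5% agarose gel and stained with ethidium bromide. GAPDH served as internal control; SNU16 gastric cells served as positive-control line.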
# [9] = Tmax in Sprague-Dawley rat at 10 mg/kg, po by LC-MS/MS analysis; type: ADME, organism-based; parameters: dose 10 mg/kg, route oral; details: in vivo; in short: as §2
# [10] = Metabolic stability in human liver microsomes assessed as compound remaining at 1 uM after 60 mins by LC-ESI/MS/MS analysis in absence of NADPH; type: ADME; details: read-out: Stability; in short: as §3
# [11] = Oral bioavailability in Sprague-Dawley rat at 10 mg/kg by LC-MS/MS analysis; type: ADME, organism-based; details: in vivo; in short: as §2
# [12] = Growth inhibition of human NUGC3 cells after 5 days by sulforhodamine B assay; type: functional; details: NUGC-3, 120 h
# [13] = Retention time of the compound by HPLC analysis; type: physicochemical
# [14] = AUC(0 to infinity) in Sprague-Dawley rat at 2 mg/kg, iv by LC-MS/MS analysis; type: ADME, organism-based; parameters: time infinity, dose 2 mg/kg, route intravenous; details: plasma
# HEK293 [15] = assay: Induction of myc-tagged RUNX3 acetylation in human HEK293 cells assessed as acetylated RUNX3 level at 1 uM after 24 hrs by immunoprecipitation analysis relative to TSA; type: functional
# In short: (§4)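 HEK293 cells (DMEM, 10% FBS) transfected with myc-RUNX3 vector using Lipofectamine 2000. Next day treated at 1 µM for 24 h. Lysates (HEPES pH 7.5, NP-40 buffer) immunoprecipitated with anti-myc antibody and protein G beads at 4°C. Immunoprecipitates western-blotted with anti-acetylated lysine antibody; relative acetylated RUNX3 quantified.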
# ACHN = assay: Growth inhibition of human ACHN cells after 5 days by sulforhodamine B assay; type: functional; details: 120 h
# [16] = Metabolic stability in mouse liver microsomes assessed as compound remaining at 1 uM after 30 mins byLC-ESI/MS/MS analysis in presence of NADPH; type: ADME; details: read-out: Stability
# In short: (§5)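 Compound at 1 µM incubated in triplicate with pooled mouse liver microsomes (0.5 mg/ml final) in 0.1 M potassium phosphate, pH 7.4, at 37°C, with or without 1 mM NADPH. Reactions stopped at 0 and 30 min with ice-cold acetonitrile containing internal standard. After centrifugation, supernatant analyzed by LC-ESI/MS/MS; percent remaining from analyte/IS peak-area ratios. Buspirone served as positive control.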
# [17] = Growth inhibition of human HCT15 cells after 5 days by sulforhodamine B assay; type: functional; details: HCT-15, 120 h
# [18] = Metabolic stability in rat liver microsomes assessed as compound remaining at 1 uM after 60 mins by LC-ESI/MS/MS analysis in presence of UDPGA; type: ADME; details: read-out: Stability; in short: as §3
# [19] = Clearance in Sprague-Dawley rat at 2 mg/kg, iv by LC-MS/MS analysis; type: ADME, organism-based; parameters: dose 2 mg/kg, route intravenous; details: in vivo; in short: as §2
# HEK293 [20] = assay: Induction of myc-tagged RUNX3 acetylation in human HEK293 cells assessed as RUNX3 level at 1 uM after 24 hrs by immunoprecipitation analysis relative to TSA; type: functional; in short: as §4
# [21] = Metabolic stability in rat liver microsomes assessed as compound remaining at 1 uM after 60 mins by LC-ESI/MS/MS analysis in absence of NADPH; type: ADME; details: read-out: Stability; in short: as §3
# [22] = Metabolic stability in human liver microsomes assessed as compound remaining at 1 uM after 60 mins byLC-ESI/MS/MS analysis in presence of UDPGA; type: ADME; details: read-out: Stability; in short: as §3
# [23] = Metabolic stability in rat liver microsomes assessed as compound remaining at 1 uM after 60 mins by LC-ESI/MS/MS analysis in absence of UDPGA; type: ADME; details: read-out: Stability; in short: as §3
# [24] = Metabolic stability in mouse liver microsomes assessed as compound remaining at 1 uM after 30 mins by LC-ESI/MS/MS analysis in absence of NADPH; type: ADME; details: read-out: Stability; in short: as §5
# [25] = Metabolic stability in rat liver microsomes assessed as compound remaining at 1 uM after 60 mins byLC-ESI/MS/MS analysis in presence of NADPH; type: ADME; details: read-out: Stability; in short: as §3
# [26] = Growth inhibition of human PC3 cells after 5 days by sulforhodamine B assay; type: functional; details: PC-3, 120 h
# [27] = Metabolic stability in human liver microsomes assessed as compound remaining at 1 uM after 60 mins by LC-ESI/MS/MS analysis in absence of UDPGA; type: ADME; details: read-out: Stability; in short: as §3
Structure (SMILES),inhibition in vivo at 20 mg/kg (NCI-H460 [1]) [%],Activity (C2C12) [%],GI50 (NCI-H23) [nM],IC50 (Histone deacetylase) [nM],GI50 (MDA-MB-231) [nM],GI50 [12] [nM],Retention_time [13] [min],fold change (FC) (HEK293 [15]),GI50 (ACHN) [nM],"remaining at 0.5 h, 1 µM [16] [%]",GI50 [17] [nM],"remaining at 1 h, 1 µM [18] [%]",fold change (FC) (HEK293 [20]),"remaining at 1 h, 1 µM [21] [%]","remaining at 1 h, 1 µM [23] [%]","remaining at 0.5 h, 1 µM [24] [%]","remaining at 1 h, 1 µM [25] [%]",GI50 [26] [nM],also measured
O=C(CCC1=CCN(Cc2ccc(Br)cc2)C1=O)NO,37.9,–,–,–,–,–,–,–,–,–,–,–,–,–,–,–,–,–,–
O=C(/C=C/c1cccn(Cc2ccc3ccccc3n2)c1=O)NO,45.7,687.5,130,30,100,710,9.606,77.5,250,90.3,380,72.4,29.3,92,88.9,100,83.5,490,"Cmax [2]: 142 ng/mL; Vd [3]: 14 L/kg; half-life [4]: 10.3 h; AUC(0-t) at 4 h [5]: 863 ng·h/mL; remaining at 1 h, 1 µM [6]: 75.5%; Activity (Mus musculus): Non-toxic; half-life [7]: 4.4 h; Activity (NCI-H460 [8]): Dose-dependent effect; Tmax [9]: 0.67 h; remaining at 1 h, 1 µM [10]: 74.7%; bioavailability [11]: 48.7%; AUC(0-inf) [14]: 354 ng·h/mL; clearance [19]: 93.3 mL/min/kg; remaining at 1 h, 1 µM [22]: 99.7%; remaining at 1 h, 1 µM [27]: 95.2%"
COc1cccc(CCCn2cccc(/C=C/C(=O)NO)c2=O)c1,–,142.1,870,30,720,1050,11.335,0.8,760,88.4,1590,45.7,1.1,116,81.3,110,72.7,700,–
